# High-throughput results from PubChem.
# HTRA1 inhibitor – blocks human HTRA1 serine peptidase. Q92743. AID 504803. inhibition, % at 5.96 µM. 340,000 tested, 0.5% active. recombinant HTRA1, FP-rhodamine activity-based probe, fluorescence polarization; in the data active means inhibition above about 36%;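 further: 0% = enzyme with DMSO and 100% = wells lacking enzyme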
# SIAE inh – blocks human sialic acid acetylesterase; 370,000 tested, 0.69% active; Q9HAT2; AID 1053197; inhibition, % at 9.66 µM; SIAE FP-Rh probe binding, fluorescence polarization;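 active means inhibition above a cutoff: mean of compounds within the control limits plus 3 SD of those, cut at about 17% in these data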;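 further: 0% = plate median of compound wells and 100% = probe without SIAE protein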
# TCR-CD3 inh – blocks the human TCR-CD3 interaction; TAMRA-labeled TCR probe fluorescence, biochemical; inhibition, % at 9.4 µM; 360,000 tested, 0.37% active; AID 651800; in the data active means inhibition above about 19%;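 further: recombinant mutant TCR 2C K166C tagged with TAMRA read by polarization; 0% = receptor in buffer alone and 100% = receptor with positive control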
# PAD4 FP inh – PAD4 (human) enzyme inhibition; Q9UM07; recombinant PAD4, RCA probe fluorescence polarization; inhibition, % at 6.36 µM; 330,000 tested, 0.41% active; AID 485272;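 active means percent inhibition above a cutoff equal to the mean of all tested compounds plus 3 SD, cut at about 15% in these data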;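 further: 0% = PAD4 with RCA probe and DMSO and 100% = probe without PAD4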
# Target sequence (Q9UM07 whole entry, looked up): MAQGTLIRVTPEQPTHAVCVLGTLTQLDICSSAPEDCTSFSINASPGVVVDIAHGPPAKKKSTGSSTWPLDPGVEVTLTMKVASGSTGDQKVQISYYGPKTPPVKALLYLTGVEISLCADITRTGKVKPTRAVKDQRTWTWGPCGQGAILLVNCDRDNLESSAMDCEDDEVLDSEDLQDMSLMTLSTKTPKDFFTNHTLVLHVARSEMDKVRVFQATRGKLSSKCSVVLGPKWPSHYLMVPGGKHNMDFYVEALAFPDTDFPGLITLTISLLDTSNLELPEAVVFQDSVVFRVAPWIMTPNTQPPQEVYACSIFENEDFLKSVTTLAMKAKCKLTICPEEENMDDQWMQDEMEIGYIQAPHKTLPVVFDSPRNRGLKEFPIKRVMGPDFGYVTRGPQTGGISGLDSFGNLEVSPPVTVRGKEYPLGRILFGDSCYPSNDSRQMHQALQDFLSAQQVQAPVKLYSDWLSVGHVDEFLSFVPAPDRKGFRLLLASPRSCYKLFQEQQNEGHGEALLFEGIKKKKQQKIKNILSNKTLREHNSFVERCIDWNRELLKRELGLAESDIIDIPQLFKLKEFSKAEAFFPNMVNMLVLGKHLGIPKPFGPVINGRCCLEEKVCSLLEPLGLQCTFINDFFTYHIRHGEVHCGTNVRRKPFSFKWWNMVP
# ABHD4 inh – ABHD4 (mouse) inhibition, primary FP screen. purified mABHD4, FP-Rh probe fluorescence polarization. inhibition, % at 8.92 µM. 370,000 tested, 0.54% active. AID 720543;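 active means inhibition exceeding the mean over every tested compound plus 3 SD, cut at about 30% in these data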;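 further: 0% = plate median of compound wells and 100% = S159A mutant with DMSO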
#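 Assay system: wild-type mouse ABHD4 protein; compound: single nominal dose of 8.92 µM, 0.89% DMSO final; schedule: 45 min + 60 min at 25 °C; measured by: FP readout, ex 525 nm / em 598 nm; evaluation: % inhibition of FP-Rh probe binding versus controls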
# PRMT1 FP inh – blocks human protein arginine methyltransferase 1 | Q99873 | recombinant PRMT1, activity-based probe fluorescence polarization | inhibition, % at 2.79 µM | 370,000 tested, 1.3% active | AID 652257;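 active means inhibition above about 21% made by adding two undisclosed values, limit read from the data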
# ABHD4 confirm – confirmation of mouse ABHD4 inhibitors. shares compounds with ABHD4 inh. purified mABHD4, FP-Rh probe fluorescence polarization. inhibition, % at 8.92 µM. 1,800 tested, 55% active. AID 720658;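 active means mean inhibition across replicates above the hit cutoff set in the primary screen, cut at about 30% in these data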;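 further: 0% = wild-type ABHD4 with DMSO and 100% = catalytically dead S159A mutant with DMSO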
# Active calls of the source: *; . = not tested or not shown; + = active, no number. Only some compounds are listed: those with a hit (about 2.9% of all), similar ones and a draw of the others.
SMILES,HTRA1 inhibitor,SIAE inh,TCR-CD3 inh,PAD4 FP inh,ABHD4 inh,PRMT1 FP inh,ABHD4 confirm
Cn1cccc1C(=O)N1CCN(S(=O)(=O)c2ccc(C(C)(C)C)cc2)CC1,.,0,.,.,3,-1,.
Cc1nn(Cc2ccccc2)c2c1C(c1ccc(Cl)cc1)C(C#N)=C(N)O2 (centres undefined),8,2,-5,-3,34*,3,-1
Clc1cccc(-c2ccc(-c3nc4ccccn4c3NCc3ccccc3)cc2)c1,-13,10,0,-3,37*,2,33*
CCCCS(=O)(=O)N1CCCc2nc(-c3ccc(F)cc3)ccc21,.,5,0,.,-8,2,.
O=c1cc(CSc2ccc(Cl)cc2)[nH]c2[nH]n(-c3ccccc3)c(=O)c12,20,14,10,2,47*,24*,26
CCN(CC)S(=O)(=O)c1ccc(N2CCCC2)c(C(=O)OCC(=O)Nc2cc(C)on2)c1,-24,-6,-13,1,45*,8,61*
CC1=NN(Cc2ccccc2)C(=O)C1C(c1ccccc1)C(C#N)C#N (centres undefined),3,8,6,-11,53*,0,-10
Cc1nc2ccc(S(=O)(=O)NCC(=O)NCc3cccs3)cc2s1,.,2,.,.,-5,2,.
Cc1ccc(C(=O)CC(=O)c2ccccc2)cc1,9,-5,-1,-1,-3,0,.
C[C@@H]1CN([C@H](C)CO)C(=O)c2cc(NC(=O)Nc3ccccc3)ccc2O[C@@H](C)CCCCO[C@H]1CN(C)S(=O)(=O)c1ccc(F)cc1,.,-1,.,.,-26,2,.
COc1ccc2c(/C=N/Nc3ccc(C(=O)O)cc3)c[nH]c2c1,3,-5,5,-8,50*,1,36*
COc1ccc2nc3cc(Cl)ccc3c(Nc3cc(CN4CCCC4)c(O)c(CN4CCCC4)c3)c2n1,.,15,7,2,37*,2,31*
Cc1ccccc1NC(=O)Cc1nc(COC(=O)c2cc([N+](=O)[O-])ccc2NCCO)cs1,-17,-6,-10,2,40*,0,19
O=C(Nc1cccc(Cl)c1)c1cc(N=Nc2ccc([N+](=O)[O-])cc2Cl)ccc1O,16,22*,-8,4,33*,-1,70*
CCCCNC(=O)C[C@H]1C[C@@]2(C(=O)OC)C(=C[C@H](COCc3ccccc3)O[C@@H]2C)N(Cc2ccccc2)C1=O,.,6,.,.,2,5,.
Cc1ccc(-n2nc(C)c3c2OC(N)=C(C#N)C3c2ccco2)cc1 (centres undefined),8,14,-2,-12,41*,6,20
COC(=O)c1cc2c(c3c4cc(OC)ccc4n(S(=O)(=O)c4ccc(OC)cc4)c13)C(=O)N(Cc1ccco1)C2,.,-12,9,.,-12,2,.
C/C(=N\Nc1nc2ccccc2[nH]1)c1ccccn1,27,4,-1,-4,36*,-4,21
COc1ccccc1CNc1ccc2c(c1)OC[C@H](CC(C)C)NS2(=O)=O,.,6,6,.,-2,-5,.
O=C1C=C(c2ccccc2)C(=O)N1Nc1ccccc1,0,1,2,0,31*,22*,24
Cc1ccc(-n2nc(C)c3c2OC(N)=C(C#N)C3c2ccoc2)cc1 (centres undefined),1,3,-6,-11,10,4,.
C1=CC2c3ccccc3NC(c3ccncc3)C2C1 (centres undefined),33,10,-4,-9,50*,23*,64*
Oc1ccc(Cl)cc1Nc1nc(NCC2CCCO2)c2ccccc2n1 (centres undefined),6,3,6,0,35*,-4,31*
Cc1cc(C)cc(Nc2ccc(C(=O)O)cc2[N+](=O)[O-])c1,-1,-2,-1,1,32*,11,54*
Cc1ccc(S(=O)(=O)Nc2ccc3c(c2)C(=O)c2ccccc2-3)cc1,.,-2,4,.,-5,-6,.
SMILES,HTRA1 inhibitor,SIAE inh,TCR-CD3 inh,PAD4 FP inh,ABHD4 inh,PRMT1 FP inh,ABHD4 confirm
CCC(c1nc2ccccc2[nH]1)n1c(C)nc2ccccc21 (centres undefined),.,2,7,.,-2,-4,.
COc1ccc2c(c1)c1ccc3c(c1n2C)C(=O)C=CC3=O,23,-23,7,.,67*,12,68*
O=[N+]([O-])c1ccc(Cl)c(/C=N/n2c(COc3ccccc3)n[nH]c2=S)c1,5,10,7,-2,-7,-2,.
Cc1cc(Cl)c(S(=O)(=O)Nc2ccc3c(c2)OCO3)cc1OCC(=O)NC1CCCCC1,-14,-2,0,0,30*,3,3
O=C(Nc1ccccc1C(F)(F)F)c1ccsc1,2,-3,-5,0,-8,-1,.
CC(C)CC(=O)c1c(O)cc(O)c2c1OC1=C(C(=O)C(C)(C)C(=O)C1(C)C)C2CC(C)C (centres undefined),.,-20,8,.,-44,19,.
COC(=O)C1=C(C)N(Cc2cccc(C(F)(F)F)c2)C(=NCc2ccc3c(c2)OCO3)NC1c1ccc(Cl)cc1 (centres undefined),.,-3,9,.,40*,7,82*
COc1cc(N=Cc2c(CO)cnc(C)c2O)cc(OC)c1OC,-2,7,-5,0,3,0,.
CCSc1nc2sc3c(c2c(=O)[nH]1)CCc1ccccc1-3,-14,3,6,2,16,-2,.
CC(C)C[C@H]1COc2cc(Br)ccc2S(=O)(=O)N1Cc1cn(Cc2ccc(F)cc2)nn1,.,6,.,.,2,1,.
Cc1ccc(-c2cc(C(F)(F)F)n3nc(C(=O)Nc4ccon4)cc3n2)cc1C,0,-1,8,-1,-1,0,.
COC(=O)c1cc(-c2cccc3c2sc2ccccc23)c(=O)n2c1CCC2,.,1,.,.,6,5,.
Cn1c(-c2ccsc2)c(-c2cccs2)c2cc(-c3ccc4cc[nH]c4c3)ccc21,19,12,-5,-2,35*,-3,40*
CN(C(=O)C1CCN(c2cncnc2)CC1)C1CCCCC1,.,-1,.,.,3,-2,.
COc1cccc(/C=C2/C(=O)NN(c3ccc(C)c(C)c3)C2=O)c1,3,11,5,-1,35*,8,13
COc1cc(Nc2ccc(C(=O)O)cc2[N+](=O)[O-])cc(OC)c1,-6,-6,-4,-1,36*,4,57*
O=C(Nc1csc([N+](=O)[O-])c1)Nc1ccccc1Cl,-6,-5,-5,-2,-9,-4,.
O=C(OC12CCCN(C1)/C(=C/c1ccc(Cl)cc1)C2)c1ccc(F)cc1 (centres undefined),.,6,.,.,7,-1,.
C=CCN=C1NC(c2ccc(C(F)(F)F)cc2)C(C(=O)OC)=C(C)N1C (centres undefined),.,4,-3,.,9,-1,.
OC1CCC2CN3CCc4c([nH]c5ccccc45)C3CC2C1 (centres undefined),.,4,0,.,9,5,.
Cc1ccc(CN2C(=O)N/C(=C\c3ccc(-c4ccc(C(=O)O)cc4C)o3)C2=O)cc1,5,0,6,-7,43*,1,40*
CCCN1CCS(=O)(=O)N(Cc2cn(Cc3ccc(F)cc3)nn2)C(C(=O)OC)C1 (centres undefined),.,0,.,.,-2,1,.
